In the EternaBench riboswitch data:

Tested on: MS2 coat protein
Assay: apparent Kd, MS2 coat protein; higher = weaker binding; RNA-MaP array; FMN 200 µM where present
Summary of the method: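 Green signal from SNAP-549-labelled MS2 coat protein was normalised to red-channel RNA signal and to the median Fmax of control clusters. The protein was titrated from 0.7 or 1.5 nM, doubling to 3 µM, without and then with constant ligand, over designs transcribed by stalled E. coli RNA polymerase on Illumina sequencing-chip clusters, in 100 mM Tris-HCl pH 7.5, 80 mM KCl, 4 mM MgCl2, BSA, DTT, yeast tRNA and Tween-20. The apparent Kd is the median of filtered per-cluster binding-curve fits.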

[1] = designed as: ON switch for flavin mononucleotide, no ligand
[2] = ligand present: flavin mononucleotide, designed as: ON switch for flavin mononucleotide
[3] = designed as: OFF switch for flavin mononucleotide, no ligand
[4] = ligand present: flavin mononucleotide, designed as: OFF switch for flavin mononucleotide

Sequence | apparent Kd [1] [nM] | apparent Kd [2] [nM] | apparent Kd [3] [nM] | apparent Kd [4] [nM]
CACAUUUUAACAGGAUAUGUAAGGUUGUUUAUUAUUGCAUUUACAAUUAUUACAGAAGGGUUAUACAUGAGGAUCACCCAUGUG | 15.3 | 15.5 | – | –
CACCGUUACGUAGGAUAUAGUACAUGAGGAUCACCCAUGUAAUAAAUGAGAAUUUCGGAUGUAUGCUAGAAGGACGAAAUCGGC | – | – | 53 | 49.1
CACGAUCAUGUAGGAUAUAUACUGGAAUACAGUAUAGAAGGACAUGAGGAUCACCCAUGUUAUGUGCCUCCAAGUAAGAUCGUG | – | – | 17.7 | 23.2
CACGAUGAUGUAGGAUAUAUACUGGAAUACAGUAUAGAAGGACAUGAGGAUCACCCAUGUUAAGUGCCUCCAAGUAACAUCGUG | – | – | 17.2 | 25.4
CACGGACAUGAGGAUCACCCAUGUGAGGAUAUGCUCUACGAACGUUUUCCCACGAGAAGCAGAAGGCACAUUUC | – | – | 78.2 | 135
CACUGCAAUGUAGGAUAUCGACUGGAAUACAGUCGAGAAGGACAUGAGGAUCACCCAUGUAAUCCUAAUAAUAAAUAAGCAGUG | – | – | 12.4 | 18.4
CACUGCAAUGUAGGAUAUCGACUGGAAUACAGUCGAGAAGGACAUGAGGAUCACCCAUGUCAUCCUAAUAAUAAAUAAGCAGUG | – | – | 14.4 | 19.5
CAGCAUCAUGUAGGAUAUGCGUGGCGAAGCUAUGCAGAAGGACAUGAGGAUCACCCAUGUCUUACUGUGCGUACACAGUUGCUG | – | – | 6.87 | 11.3
CAGGACAGAGGAUAUACAUAGAUACAGAUUCAUGUAGAACUACAUGAGGAUCACCCAUGUAGAAGGCUGACCUG | – | – | 28.5 | 221
CAGGACAGGAAACGGAGCGGCCAACAUGAGGAUCACCCAUGUAAGGAUAUGCCUACUAAAAGUAGGCAGAAGGUACAGAAGGCA | – | – | 29.9 | 73.1
CAGGUAGCUAGAGGAUAUACACGUCUGGAUAAACCAGACGAAUAAACCACAUGAGGAUCACCCAUGUAGAAGGCUAGCUGCCUG | – | – | 15.2 | 22.7
CAGUACUGAGGAUAUACAUGAGGAUCACCCAUGUAUUCCAGCUAGGAAACUAGCACAUGUAGAAGGCAGUACUG | – | – | 14.2 | 31.1
CAGUACUGAGGAUAUACAUGAGGAUCACCCAUGUCCUAAAAGUAGGAUACUACUAUUAGUAGAAGGCAGUACUG | – | – | 17.9 | 190
CAGUACUGAGGAUAUACAUGAGGAUCACCCAUGUGAAUAGCAUAGGAAACUAUGCUAUGUAGAAGGCAGUACUG | – | – | 14.1 | 22.6
CAGUACUGAGGAUAUACAUGAGGAUCACCCAUGUGCCUUAGCUAGGAUACUAGCAUUAGUAGAAGGCAGUACUG | – | – | 14.1 | 158
CAGUACUGAGGAUAUACAUGAGGAUCACCCAUGUGGUUAAGCUAGGAAACUAGCAAAUGUAGAAGGCAGUACUG | – | – | 240 | 85.1
CAGUACUGAGGAUAUACAUGAGGAUCACCCAUGUGUUCCAGCUAGGAGACUAGCAAAAGUAGAAGGCAGUACUG | – | – | 27 | 345
CAGUACUGAGGAUAUACAUGAGGAUCACCCAUGUGUUCCAGCUAGGGAACUAGCAAAAGUAGAAGGCAGUACUG | – | – | 22.4 | 437
CAGUACUGAGGAUAUACAUGAGGAUCACCCAUGUGUUCCUUGUAGGAUAUGCGCAAAAGUAGAAGCCAGAAGGAGAUGUGCCUA | – | – | 6.95 | 7.31
CAGUUCUGAGGAUAUCCAUCCUCCUACAUGAGGAUCACCCAUGUUUCCCUCUGGGUUUUCGGAGAAGGCAGUUAUC | – | – | 299 | 547
CAUAACGGCUGAGGAUAUUGAAUGUGCGUGGACAUGAGGAUCACCCAUGUUCAAGAAGGCAGCAAUUUACUUGGAUCUAUCCGC | – | – | 66.2 | 217

Sequence | apparent Kd [1] [nM] | apparent Kd [2] [nM] | apparent Kd [3] [nM] | apparent Kd [4] [nM]
CAUAACUUUGAUCUCUCCUACAUGAGGAUCACCCAUGUUGAGAGAAGGAGGCGGCGGAGUGCCGCCUAGGAUAUCUGAAGGGUC | – | – | 6.06 | 7.35
CAUAGGCGAGGAUAUACAUGAGGAUCACCCAUGUAAGGAAACCUGGCAGACUCAGAAUGUAGAAGGCGCACUGA | – | – | 21.6 | 41
CAUAGUAAUUAGGAUAUCUGCCGGCUGAACCGAGGAGAAGGGAUUACAUGAGGAUCACCCAUGUGGUCCUAAGA | – | – | 17 | 18.7
CAUAUACAUGAGGAUCACCCAUGUUAGGAUAUGUUUUAACCGCGCGCAGGGUUAGUUGGCAGAAGGGAUCUGGG | – | – | 31.4 | 39
CAUCUGUCAGGAUAUAUGCGAGGGCCACGAAGCGGCCCUUCAUAGAAGGGACAUGAGGAUCACCCAUGUAGAUC | – | – | 461 | 310
CAUGAUCAUGUAGGAUAUAUACUGGAAUACAGUAUAGAAGGACAUGAGGAUCACCCAUGUUAUGUGCCUCCAAGUGAGAUCAUG | – | – | 20.1 | 28.3
CAUGAUUGGGAAGGAUAUUGACCUAGUUAGUGCCGAGAAGGUCCCUUUCACAUGAGGAUCACCCAUGUGAGACUGGUGUUCGAG | – | – | 26.5 | 50.4
CAUGGCACGUAGGAUAUCUCGCAGCCCGGCUGCAGAGAAGGACGUACAUGAGGAUCACCCAUGUAUGAUCCAAA | – | – | 24.5 | 49.2
CAUGUCCUCACAGGAUAUGCAAUGUAUUUCAUUGCAGAAGGGUGAACACAUGAGGAUCACCCAUGUGGACAUGAUAUAUUUAAG | 529 | 63.4 | – | –
CAUGUGUAAGGAUAUGACAAUGGUAUCUUCGGAUACCAUUGUCAGAAGGUACAUGAGGAUCACCCAUGUACAUC | – | – | 14.3 | 16.8
CAUUAAUUCAUUAUAGUAAUUAUACAGGAUAUGUUACAUGAGGAUCACCCAUGUAUUCAUGGUAAACAGAAGGGUAAUACUAGA | – | – | 12.3 | 22.4
CAUUAAUUCAUUAUAGUAAUUAUACAGGAUAUGUUACAUGAGGAUCACCCAUGUAUUCUUGGUAAACAGAAGGGUAUUUCUAGU | – | – | 7.35 | 9.31
CCAAGCUGUGUGAGGAUAUGCUGAACCUUGGUUCAGCAGAAGGCACAUGAGGAUCACCCAUGUGAAAAGCUUGG | – | – | 16.2 | 56
CCAAGCUGUGUGAGGAUAUGCUGGUCCUUGGAUCAGCAGAAGGCACAUGAGGAUCACCCAUGUGAAAAGCUUGG | – | – | 15.1 | 52.1
CCACCCUGAGGAUAUCCACCCUCAUACAUGAGGAUCACCCAUGUUCAUCCCUGAGUACCCGGAGAAGGCAGAUUUC | – | – | 87.7 | 57.9
CCACUGUCAGGAUAUCGUGCAUAAGCGUUUACAUUUAUGUGCGAGAAGGGACAUGAGGAUCACCCAUGUAAACG | – | – | 417 | 653
CCAGGCAGUGUGAGGAUAUCGUGGUCCUUGGAUCACGAGAAGGCACAUGAGGAUCACCCAUGUGAAUAGCUUGG | – | – | 22.2 | 87.3
CCAUAUAAAUAAGGAUAUUAAGUUGAUUAUCCUCAAACAUGAGGAUCACCCAUGUAUAGUCUUAUUAAGAAGGUAUAGUGUUGG | 608 | 545 | – | –
CCAUCAGCGGGCGUAUCGGUUGGACAUGAGGAUCACCCAUGUAGAAGGACAGGAGUAUUUCGGCUGUAGGAUAUACAUUUGGUG | – | – | 22.5 | 52.7
CCAUCGAGUGUGAGGAUAUGCUGUUCGAAAGAGCAGCAGAAGGCACAUGAGGAUCACCCAUGUGGAUACGGUGG | – | – | 29.1 | 212
CCAUCGGAAGGAUAUACAUGAGGAUCACCCAUGUGCGAGCCCGCGCUCUCGGGAAGAUGUAGAAGGUUCAAGAA | – | – | 35.9 | 36.3
